Data as given in the EternaBench riboswitch data.

System: MS2 coat protein
Assay: apparent Kd, MS2 coat protein; higher = weaker binding; RNA-MaP array; FMN 200 µM where present
Method in brief: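 Designs were transcribed by stalled E. coli RNA polymerase on Illumina sequencing-chip clusters. They were titrated with SNAP-549-labelled MS2 coat protein from 0.7 or 1.5 nM, doubling to 3 µM, in 100 mM Tris-HCl pH 7.5, 80 mM KCl, 4 mM MgCl2, BSA, DTT, yeast tRNA and Tween-20, without and then with constant ligand. The apparent Kd is the median of filtered per-cluster fits after normalisation of green signal to red-channel RNA signal and control-cluster median Fmax.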

[1] = designed as: ON switch for flavin mononucleotide, no ligand
[2] = ligand present: flavin mononucleotide, designed as: ON switch for flavin mononucleotide
[3] = designed as: OFF switch for flavin mononucleotide, no ligand
[4] = ligand present: flavin mononucleotide, designed as: OFF switch for flavin mononucleotide

Row | Sequence | apparent Kd [1] | apparent Kd [2] | apparent Kd [3] | apparent Kd [4]
1 | AAACAUGAGGAUCACCCAUGUAAACGAGAAGGGCGAGAGAGUAGAGGAUAGGAGAAAGAUGAGUCGCAGGAUAUCGACCUCAUA | 16 nM | 17 nM |  | 
2 | CAUGUCCUCACAGGAUAUGCAAUGUAUUUCAUUGCAGAAGGGUGAAUACAUGAGGAUCACCCAUGUGGACAUGAUAUAUUUAAG | 880 nM | 76.6 nM |  | 
3 | AACCGUGCGGAGGAUAUUGAUAUCCCAGUCUAUCAAGAAGGCUGCACAUGAGGAUCACCCAUGUGAUCCGUGCU |  |  | 21.2 nM | 116 nM
4 | GGAGCAACAUGAGGAUCACCCAUGUAGGAUAUCGCUAUUGUAAUCAUGAAACAUGAUUACAAUAGCGAGAAGGACAUAUGCUUU |  |  | 9.32 nM | 11.9 nM
5 | AUUUUAAAGGGAGGAUAUACAUGAGGAUCACCCAUGUAAACGUGAGGAUCACCCAUGUUAACAAUGUAGAAGGCCUAUAUCUAU |  |  | 41.1 nM | 31 nM
6 | GUCAGCUCGUGAGGAUAUACAACACUGCUUCGGCAGUGUAUUAAAAUAACAUGAGGAUCACCCAUGUAGAAGGCACGAGCUGAU |  |  | 5.14 nM | 6.62 nM
7 | CGCUAUGAUGGGUUUAAUGGAGCAUAGGAUAUGCUUGUACAUGAGGAUCACCCAUGUUAUAUUUUGCAGAAGGGUGCAUUUGCG | 284 nM | 95.3 nM |  | 
8 | AGCUGUGGCAGAGGAUAUACUACCAUAAUCCAUUGCAAAUAGCGAUGGACAUGAGGAUCACCCAUGUAGAAGGCUGUCUCAGCA |  |  | 68.2 nM | 275 nM
9 | GAAGCGCUUGACAUGAGGAUCACCCAUGUUAGAUUGUUAUGUCAGGAUAUAGUCUAGAAACUAGACUAGAAGGGAUAUGCUUCU | 300 nM | 43.1 nM |  | 
10 | GACACUAGUGUUAGGAUAUGUGUGAGGGACCGCAAACAGAAGGAACAUGAGGAUCACCCAUGUGAUGGUUCUGA |  |  | 21.5 nM | 20.4 nM
11 | CGUUUUAAACAAGGAUAUCAUUUGUGUACAAGUUUUACAUGAGGAUCACCCAUGUUAAAUGGUUUUGAGAAGGUGUUUAGAACG | 31.1 nM | 25 nM |  | 
12 | GGUUGGCGAGGAUAUACAUGAGGAUCACCCAUGUGGUCCUGCGGUGGAAUCGCCCUUUGUAGAAGGCGCGGGUC |  |  | 49.5 nM | 44.7 nM
13 | AGCGACCAAGGAUAUACAUGAGGAUCACCCAUGUCGGCGACCUUCCUGGGAUUUCUUAGUAGAAGGUGGUCAAU |  |  | 42.7 nM | 86.9 nM
14 | CGGUGCUGAGGAUAUACAUGAGGAUCACCCAUGUGUUCUAGCUAGCGUACUGGCAGAUGUAGAAGGCGGUACUG |  |  | 18.2 nM | 75.7 nM
15 | GCCGAUUAAGUGAGGAUAUACCUAUGGAUACAUAGGUAGAAGGUACAUGAGGAUCACCCAUGUUCCUUAACGGC |  |  | 11.4 nM | 13.2 nM
16 | AGCUACGUUUCGUAGCAGCUAGGUGAGGAUAUCCACUCUACAUGAGGAUCACCCAUGUUAACAUGGGAGAAGGCGCCUAGAAAG | 104 nM | 11.8 nM |  | 
17 | AUUUUAAUAUAGGAUAUCGAUUUUAUUAUUUAACGAGAAGGAUAAACAUGAGGAUCACCCAUGUGGUAUCAUGG |  |  | 158 nM | 140 nM
18 | AAAAAGUGAUGGUAGGAUAUUGGAAAAGCCACAUGAGGAUCACCCAUGUCAAAAAACCUAAAAAACAAGAAGGGCUGUUAUAAAAA | 18.5 nM | 14.8 nM |  | 
19 | CGGUUGUCAGGAUAUACGAACAUGUCGCCAGAUGUCAUGGUACAUGAGGAUCACCCAUGUAGAAGGGAGGAGGU |  |  | 135 nM | 80 nM
20 | GGAUCGAAUGUGAGGAUAUACCACUGGAUACAGUGGUAGAAGGCACAUGAGGAUCACCCAUGUCCUUACGAUCC |  |  | 96.5 nM | 319 nM
21 | CCUCGACAUGAGGAUCACCCAUGUCAGGAUAUUGUGUCUCGGGUUUUUUACCGAAAGGCGAGAAGGGAUGUGUG |  |  | 16.1 nM | 21 nM
22 | CUAUUCCGAGGAUAUACAUGAGGAUCACCCAUGUCGGGCCUCUGCGUUUAGCGCGAAAGUAGAAGGUGGGUUUC |  |  | 34.5 nM | 33.6 nM
23 | AAUUUGUGAAAAUUACAUGAGGAUCACCCAUGUUAGGGAAUGCAGGAUAUGUGGAAUAUUAUUUAACAGAAGGGCAAUAAUUUU | 56.3 nM | 41.6 nM |  | 
24 | UCCUUGUCCUGAGGAUAUCCGCGGUGACCAAAAGGAGAAGGCAGGACAUGAGGAUCACCCAUGUACCCAGAAAACGUGCAGAGU |  |  | 30.1 nM | 197 nM

Row | Sequence | apparent Kd [1] | apparent Kd [2] | apparent Kd [3] | apparent Kd [4]
25 | ACGAGUAAAGCAGGAUAUCUAUUGUCUCUGUAACAUGAGGAUCACCCAUGUAGAGAAGGGCUUAGUCAUACACUUCGAAGUUGC |  |  | 9.78 nM | 9.77 nM
26 | AUGAGGUCAGGAUAUGCAUGGCGGGACUUGCGUCGUGGCGUGGAGAAGGGACAUGAGGAUCACCCAUGUGGAGU |  |  | 91.4 nM | 50.5 nM
27 | UUUUAACAUGAGGAUCACCCAUGUGAGGAUAUCGAAAUUUAUAUUAAUAUUAAUUAUUCGAGAAGGCACAUUUU |  |  | 119 nM | 126 nM
28 | AAAAAGGCAGGAUAUACAUGAGGAUCACCCAUGUGAAAAAAAAAAAAAAAAAAAAAGUGUAGAAGGGUCAAAAA |  |  | 56.9 nM | 46.7 nM
29 | CUACCUUAUGAGAAGGCGAUCAUGAAACAUGAUCGAGGAUAUCAUGUAAACAUGAGGAUCACCCAUGUAUGGGUAUUAUGGUAG | 331 nM | 40.4 nM |  | 
30 | GUGCCUUGGGAGAAGGCCGAUAGCAAAGCUAUCGGAGGAUAUUCAUACCGGAAACGGACAUGAGGAUCACCCAUGUGGCACAAA | 1280 nM | 51.7 nM |  | 
31 | GGGCUGUCAGGAUAUGCUUCGGCUUCGGAAAUGAAGUUGAAGUAGAAGGGACAUGAGGAUCACCCAUGUGGCCC |  |  | 28.9 nM | 35 nM
32 | GGUCCGUAACAGAAGGCCGUAACUGGUGGUGGCGGAGGAUAUGUGGGCGGCCCUUGACAACAUGAGGAUCACCCAUGUAUGUAA | 328 nM | 30.6 nM |  | 
33 | GUGUAGUCAGGAUAUACAGAGGAAGAUAAUACAAUAUAAGUACAUGAGGAUCACCCAUGUAGAAGGGACAGUGU |  |  | 30.8 nM | 32.4 nM
34 | AUAAUGUGAGGAUAUCAGUCGACUAGCUGCGGCUAGUCGACUGAGAAGGCACAUGAGGAUCACCCAUGUAGAUC |  |  | 978 nM | 47.7 nM
35 | UAAACACCCUCAUGUGCCUGAGGACAUGAGGAUCACCCAUGUAAGGAUAUAGCCAUUAAAUCUAACUAGAAGGUAUAGGAAAUC |  |  | 597 nM | 476 nM
36 | UUACUGUUAUAGAAGGGUAUUUGGGAAUUACAUGAGGAUCACCCAUGUUUUAUAGGAUAUGUAUAUAGUAUUUAAUCAAGUUUA |  |  | 17.8 nM | 15.7 nM
37 | AUACAUGAGGAUCACCCAUGUUACUGGGUCUUUUUAGAACGUAGAAGGAUGAUAUUAUAAAUAUCAUAGGAUAUACUAUAUUGU |  |  | 52 nM | 59.5 nM
38 | ACUAGAUGAGGAUAUGCAUAUUUUCGUGUUCUUCUAGGUUAACAUGAGGAUCACCCAUGUAGAAGGCGUCUGGA |  |  | 19.6 nM | 37.7 nM
39 | AGCAUGUGAGGAUAUGCGGACUCCGGUAAAGCUGGAGUCCAGUAGAAGGCACAUGAGGAUCACCCAUGUGAGAU |  |  | 59.7 nM | 212 nM
40 | GCCAUCAUAUGAGGAUAUGACACCGAAACGGUGUCAGAAGGCAUGUCGAUAGACAUGAGGAUCACCCAUGUAUAGAUGAUGGCA | 963 nM | 67.8 nM |  | 
41 | UUGUUGUAUGUAGGAUAUGCGUAUUGUUAUUAUGCAGAAGGACAUGAGGAUCACCCAUGUAUAUUAUUAUUAUAUAUUAUAUAU |  |  | 26.3 nM | 43.5 nM
42 | CAGAGGAUGUAAGGAUAUCGUCAGGAAUACUGACGAGAAGGUACAUGAGGAUCACCCAUGUAUAUGAAAGAUAAUAAACCUCUG |  |  | 14.4 nM | 17.2 nM
43 | GGCGAACAGGCUAACAUGAGGAUCACCCAUGUGGACUCAUGGUAGGAUAUGCUGUACAAAGUACAGCAGAAGGGCCGGUGAGCC | 139 nM | 376 nM |  | 
44 | AAAUAGGAAGGAUAUACGGCGGGAUACUGGUUCCACGUGUUACAUGAGGAUCACCCAUGUAGAAGGUCUGGUUA |  |  | 24.7 nM | 55.4 nM
45 | UGGUACAUCGGAGGAUAUCAUGUAGACACAUGAGGAUCACCCAUGUCGAUGGAGACAUCGGAGAUUGAGAAGGCCGAUGUACCU | 503 nM | 23.3 nM |  | 
46 | CUGCGGGCCAUAGGAUAUGCGCAGAAUUAGCAAGCAGAAGGGUGGAUCGUACAAUAAUAACUACAUGAGGAUCACCCAUGUGCU | 235 nM | 56.1 nM |  | 
47 | CGUGACGACAUAGGAUAUUGAUACAUGAGGAUCACCCAUGUCACCCAUUUAUCUCAAAUUGUUGACAAGAAGGAUGUGGUCACG | 16.7 nM | 10.8 nM |  | 
48 | AUUAUGUUAGGAUAUGCUUAUGGUGGAUAGUCCGAUAUGAUGCAGAAGGGACAUGAGGAUCACCCAUGUACUGA |  |  | 27.3 nM | 29.5 nM
